The source made the active and inactive calls. The rule behind the calls is not given here.
Experiments:
[1] = test system: Mus musculus; assay: Antinociceptive activity in CD-1 albino mouse model of oxaliplatin-induced neuropathic pain assessed as decrease in pain-related behaviour at 10 mg/kg, po pretreated with CB1R antagonist, SR141716A for 15 mins before compound addition treated on day 15 post oxaliplatin treatment and measured after 15 to 75 mins post dose by cold plate test; type: functional, organism-based; conditions: time 15-75 min
How it was run: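 Male CD-1 mice (22-25 g) given oxaliplatin 2.4 mg/kg i.p. in 5% glucose on days 1-2, 5-9, 12-14; tested day 15. Compound in 1% carboxymethylcellulose orally at 5, 10, 20, 50 mg/kg. Cold plate licking latency at 15, 30, 45, 60, 75 min post dose. Selective CB1R and CB2R antagonists co-tested. 16 mice per treatment across 2 sessions; one-way ANOVA with Bonferroni.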

[2] = molecular target: Cannabinoid receptor 2 (Mus musculus) (UniProt P47936); assay: Agonist activity at CB2R in LPS induced mouse BV2 cells assessed as increase in IL-10 secretion at 10 uM preincubated with CB2R antagonist, SR144528 for 15 mins followed by compound additon for 30 mins after LPS stimulation for 4 hrs by ELISA; type: cell-based; conditions: BV-2, time 270.0 min
How it was run: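 BV-2 murine microglia grown in high-glucose DMEM with 10% FBS. Treatments in FBS-free medium: test agonist 10 μM for 30 min, then LPS 5 μg/ml for 4 h; SR144528 10 μM given 15 min before agonist. DMSO ≤0.1% final. Medium spun 10 min at 1000×g; IL-1β, IL-6, IL-10 quantified by ELISA; three independent experiments in duplicate.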

Chain of Cannabinoid receptor 2 (Mus musculus) (P47936 whole entry): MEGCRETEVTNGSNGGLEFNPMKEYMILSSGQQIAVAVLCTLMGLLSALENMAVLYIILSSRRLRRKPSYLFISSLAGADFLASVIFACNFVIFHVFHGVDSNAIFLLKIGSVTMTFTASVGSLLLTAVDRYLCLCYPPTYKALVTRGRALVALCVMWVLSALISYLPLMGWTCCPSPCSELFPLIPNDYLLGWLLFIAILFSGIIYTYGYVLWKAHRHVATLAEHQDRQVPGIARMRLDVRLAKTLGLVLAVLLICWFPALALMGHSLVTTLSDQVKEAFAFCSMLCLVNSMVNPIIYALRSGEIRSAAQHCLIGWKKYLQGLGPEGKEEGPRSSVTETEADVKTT

Structure (SMILES): Cc1c(Br)cc(C(=O)NC2CCCCCC2)c(=O)n1Cc1ccc(F)cc1
- Activity [1]: inactive
- Activity [2]: inactive
